# According to ChEMBL document CHEMBL2062453, “Lead optimization through VLAK protocol: new annelated pyrrolo-pyrimidine derivatives as antitumor agents” (2012):
# What was measured:
# Type in all cases: functional
# 786-0 = test: Cytotoxicity against human 786-0 cells after 48 hrs by SRB assay; conditions: 786-0, 48 h
# How it was run: (§1)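 NCI 60-cell five-dose screen. Cells grown in RPMI 1640 with 5% FBS and 2 mM glutamine, plated at 5000–40,000 cells/well, and preincubated 24 h at 37 °C in 5% CO2. Time-zero plates fixed with TCA. Five serial dilutions of DMSO stock added, then 48 h exposure. TCA fixation, 0.4% SRB staining, absorbance read at 515 nm. GI50 from [(Ti−Tz)/(C−Tz)]×100 = 50.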
# UACC-62 = test: Cytotoxicity against human UACC62 cells after 48 hrs by SRB assay; conditions: UACC-62, 48 h
# How it was run: (§2)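 NCI 60-panel five-dose screen. Cells in RPMI 1640 with 5% FBS and 2 mM glutamine, plated at 5000–40,000 cells/well and preincubated 24 h at 37 °C under 5% CO2. Five 10-fold or half-log dilutions were added from a DMSO stock for 48 h. Cells were TCA-fixed (SR settled cells: 16% final), SRB-stained and read at 515 nm. GI50 was taken where (Ti−Tz)/(C−Tz)×100 = 50.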
# RXF 393 = test: Cytotoxicity against human RXF393 cells after 48 hrs by SRB assay; conditions: RXF 393, 48 h
# How it was run: (§3)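 Five-dose screen, 10-fold or ½-log dilutions, compound stock in DMSO. Cells were in RPMI 1640 with 5% FBS and 2 mM glutamine at 5000–40,000 cells/well, preincubated 24 h, 37 °C, 5% CO₂, with a time-zero plate TCA-fixed. After 48 h drug exposure, cells were TCA-fixed and stained with 0.4% SRB, read at 515 nm. GI50, TGI and LC50 were derived from time-zero, control and test absorbances.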
# OVCAR-5 = test: Cytotoxicity against human OVCAR5 cells after 48 hrs by SRB assay; conditions: OVCAR-5, 48 h; how it was run: as §3
# SNB-19 = test: Cytotoxicity against human SNB19 cells after 48 hrs by SRB assay; conditions: SNB-19, 48 h; how it was run: as §3
# PC-3 = test: Cytotoxicity against human PC3 cells after 48 hrs by SRB assay; conditions: PC-3, 48 h; how it was run: as §3
# SW-620 = test: Cytotoxicity against human SW620 cells after 48 hrs by SRB assay; conditions: SW-620, 48 h; how it was run: as §2
# U-251 = test: Cytotoxicity against human U251 cells after 48 hrs by SRB assay; conditions: U-251, 48 h; how it was run: as §2
# TK-10 = test: Cytotoxicity against human TK10 cells after 48 hrs by SRB assay; conditions: TK-10, 48 h; how it was run: as §2
# NCI-H322M = test: Cytotoxicity against human NCI-H322M cells after 48 hrs by SRB assay; how it was run: as §3
# HT-29 = test: Cytotoxicity against human HT-29 cells after 48 hrs by SRB assay; conditions: HT-29, 48 h; how it was run: as §1
# HOP-62 = test: Cytotoxicity against human HOP62 cells after 48 hrs by SRB assay; conditions: HOP-62, 48 h; how it was run: as §1
# M14 = test: Cytotoxicity against human M14 cells after 48 hrs by SRB assay; conditions: M14, 48 h; how it was run: as §1
# HCT-116 = test: Cytotoxicity against human HCT116 cells after 48 hrs by SRB assay; conditions: HCT-116, 48 h; how it was run: as §1
# OVCAR-8 = test: Cytotoxicity against human OVCAR8 cells after 48 hrs by SRB assay; conditions: OVCAR-8, 48 h; how it was run: as §3
# SNB-75 = test: Cytotoxicity against human SNB75 cells after 48 hrs by SRB assay; conditions: SNB-75, 48 h; how it was run: as §3
# SN12C = test: Cytotoxicity against human SN12C cells after 48 hrs by SRB assay; how it was run: as §3
# MCF7 = test: Cytotoxicity against human MCF7 cells after 48 hrs by SRB assay; conditions: MCF7, 48 h; how it was run: as §1
# MDA-MB-468 = test: Cytotoxicity against human MDA-MB-468 cells after 48 hrs by SRB assay; conditions: MDA-MB-468, 48 h; how it was run: as §3
# SF-295 = test: Cytotoxicity against human SF295 cells after 48 hrs by SRB assay; conditions: SF-295, 48 h; how it was run: as §3
# DU-145 = test: Cytotoxicity against human DU145 cells after 48 hrs by SRB assay; conditions: DU-145, 48 h; how it was run: as §1
# T47D = test: Cytotoxicity against human T47D cells after 48 hrs by SRB assay; how it was run: as §2
# CAKI-1 = test: Cytotoxicity against human Caki1 cells after 48 hrs by SRB assay; conditions: CAKI-1, 48 h; how it was run: as §1
# ACHN = test: Cytotoxicity against human ACHN cells after 48 hrs by SRB assay; how it was run: as §1
# NCI-H460 = test: Cytotoxicity against human NCI-H460 cells after 48 hrs by SRB assay; conditions: NCI-H460, 48 h; how it was run: as §3
# A549 = test: Cytotoxicity against human A549 cells after 48 hrs by SRB assay; conditions: A549, 48 h; how it was run: as §1
# SK-MEL-5 = test: Cytotoxicity against human SK-MEL-5 cells after 48 hrs by SRB assay; conditions: SK-MEL-5, 48 h; how it was run: as §3
# SF-268 = test: Cytotoxicity against human SF268 cells after 48 hrs by SRB assay; conditions: SF-268, 48 h; how it was run: as §3
structure (smiles),measurement,setting,value
CSC1=Nc2c(c(C)c(-c3ccccc3)n2CCCN2CCCCC2)C2=NC(=O)CC(C)N12 (stereo not drawn),GI50,786-0,3.55 µM
same,LC50,786-0,> 100 µM
same,TGI,786-0; read-out: pTGI (converted),47.9 µM
same,GI50,UACC-62,2.82 µM
same,LC50,UACC-62,38 µM
same,TGI,UACC-62; read-out: pTGI (converted),14.1 µM
same,GI50,RXF 393,1.51 µM
same,LC50,RXF 393,25.1 µM
same,TGI,RXF 393; read-out: pTGI (converted),4.68 µM
same,GI50,OVCAR-5,19.1 µM
same,LC50,OVCAR-5,> 100 µM
same,TGI,OVCAR-5; read-out: pTGI (converted),> 100 µM
same,GI50,SNB-19,2.95 µM
same,LC50,SNB-19,> 100 µM
same,TGI,SNB-19; read-out: pTGI (converted),> 100 µM
same,GI50,PC-3,1.38 µM
same,LC50,PC-3,9.12 µM
same,TGI,PC-3; read-out: pTGI (converted),3.55 µM
same,GI50,SW-620,2.4 µM
same,LC50,SW-620,32.4 µM
same,TGI,SW-620; read-out: pTGI (converted),10.5 µM
same,GI50,U-251,2.45 µM
same,LC50,U-251,33.9 µM
same,TGI,U-251; read-out: pTGI (converted),11.2 µM
same,GI50,TK-10,2.88 µM
same,LC50,TK-10,> 100 µM
same,TGI,TK-10; read-out: pTGI (converted),9.33 µM
same,GI50,NCI-H322M,6.17 µM
same,LC50,NCI-H322M,> 100 µM
same,TGI,NCI-H322M; read-out: pTGI (converted),89.1 µM
same,GI50,HT-29,1.62 µM
same,LC50,HT-29,> 100 µM
same,TGI,HT-29; read-out: pTGI (converted),7.24 µM
same,GI50,HOP-62,3.16 µM
same,LC50,HOP-62,> 100 µM
same,TGI,HOP-62; read-out: pTGI (converted),26.3 µM
same,GI50,M14,3.63 µM
same,LC50,M14,64.6 µM
same,TGI,M14; read-out: pTGI (converted),17.4 µM
same,GI50,HCT-116,2.4 µM
same,LC50,HCT-116,> 100 µM
same,TGI,HCT-116; read-out: pTGI (converted),> 100 µM
same,GI50,OVCAR-8,3.72 µM
same,LC50,OVCAR-8,> 100 µM
same,TGI,OVCAR-8; read-out: pTGI (converted),30.9 µM
same,GI50,SNB-75,2.69 µM
same,LC50,SNB-75,> 100 µM
same,TGI,SNB-75; read-out: pTGI (converted),21.9 µM
same,GI50,SN12C,2.29 µM
same,LC50,SN12C,> 100 µM
same,TGI,SN12C; read-out: pTGI (converted),10.7 µM
same,GI50,MCF7,2.88 µM
same,LC50,MCF7,61.7 µM
same,TGI,MCF7; read-out: pTGI (converted),11.2 µM
same,GI50,MDA-MB-468,2.69 µM
same,LC50,MDA-MB-468,> 100 µM
same,TGI,MDA-MB-468; read-out: pTGI (converted),10 µM
same,GI50,SF-295,2.57 µM
same,LC50,SF-295,69.2 µM
same,TGI,SF-295; read-out: pTGI (converted),10.2 µM
same,GI50,DU-145,3.39 µM
same,LC50,DU-145,> 100 µM
same,TGI,DU-145; read-out: pTGI (converted),27.5 µM
same,GI50,T47D,2 µM
same,LC50,T47D,> 100 µM
same,TGI,T47D; read-out: pTGI (converted),7.59 µM
same,LC50,CAKI-1,> 100 µM
same,TGI,CAKI-1; read-out: pTGI (converted),18.6 µM
same,GI50,ACHN,3.02 µM
same,CC50,ACHN; read-out: pLC50 (the source's name) (converted),> 100 µM
same,TGI,ACHN; read-out: pTGI (converted),22.4 µM
same,GI50,NCI-H460,3.24 µM
same,LC50,NCI-H460,67.6 µM
same,TGI,NCI-H460; read-out: pTGI (converted),12 µM
same,GI50,A549,2.95 µM
same,LC50,A549,79.4 µM
same,TGI,A549; read-out: pTGI (converted),10.7 µM
same,GI50,SK-MEL-5,2 µM
same,LC50,SK-MEL-5,14.8 µM
same,TGI,SK-MEL-5; read-out: pTGI (converted),4.9 µM
same,GI50,SF-268,3.39 µM
same,LC50,SF-268,45.7 µM
same,TGI,SF-268; read-out: pTGI (converted),14.1 µM
